“And” between values parts separate entries of the source, which are not always exact repeats. Equal entries are not always repeated.
Tested on: U2OS
Experiment: Multiplex assay against U2OS
Type: toxicity, cell-based
Details: human
In short: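 Phenotypes for tubulin, mitochondrial mass and membrane permeability are expressed as per cents of healthy-nucleus cells. Cells were stained live at seeding with Hoechst33342, BioTracker Green Microtubule Cytoskeleton Dye, MitoTracker Red and Annexin V Alexa Fluor 680, then imaged after compound addition on a CQ1 microscope at 37°C and 5% CO2. Machine-learning gating in CellPathfinder separated Hoechst high-intensity objects from normal cells, divided normal cells by nuclear state (healthy, pyknosed, fragmented) and divided pyknosed cells into mitotic or apoptotic.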

[1] = 12 h, 1 µM, compound concentration 1 uM, replicate 1
[2] = 12 h, 1 µM, compound concentration 1 uM, replicate 2
[3] = 12 h, 10 µM, compound concentration 10 uM, replicate 1
[4] = 12 h, 10 µM, compound concentration 10 uM, replicate 2
[5] = 24 h, 1 µM, compound concentration 1 uM, replicate 1
[6] = 24 h, 1 µM, compound concentration 1 uM, replicate 2
[7] = 24 h, 10 µM, compound concentration 10 uM, replicate 1
[8] = 24 h, 10 µM, compound concentration 10 uM, replicate 2
[9] = 48 h, 1 µM, compound concentration 1 uM, replicate 1
[10] = 48 h, 1 µM, compound concentration 1 uM, replicate 2
[11] = 48 h, 10 µM, compound concentration 10 uM, replicate 1
[12] = 48 h, 10 µM, compound concentration 10 uM, replicate 2

`CN1CCN(Cc2ccc(Nc3ncc(Cl)c(Nc4ccccc4S(=O)(=O)N(C)C)n3)cc2)CC1` [DUBERMATINIB] was tested, and the “Population Apoptotic (%)” value [1] was 73%, the “Population Fragmented Nuclei (%)” value [1] was 20% and the “Population Healthy Nuclei (%)” value [1] was 51%. For the same molecule, the “Population Hoechst High Intensity Objects (%)” value [1] was 11%, the “Population Membrane Permeable-Phenotype (%)” value [1] was 6% and the “Population Mitochondria Different-Phenotype (%)” value [1] was 9%. The “Population Mitotic Cells (%)” value [1] was 26%, the “Population Normal (%)” value [1] was 88% and the “Population Pyknosed Nuclei (%)” value [1] was 27%. For the same molecule, the “Population Tubulin-Different-Phenotype (%)” value [1] was 6%, the “Total Cell Count” value [1] was 172 and the “Population Apoptotic (%)” value [2] was 100%. The “Population Fragmented Nuclei (%)” value [2] was 13%, the “Population Healthy Nuclei (%)” value [2] was 83% and the “Population Hoechst High Intensity Objects (%)” value [2] was 10%. For the same molecule, the “Population Membrane Permeable-Phenotype (%)” value [2] was 4%, the “Population Mitochondria Different-Phenotype (%)” value [2] was 16% and the “Population Mitotic Cells (%)” value [2] was 0%. For the same molecule, the “Population Normal (%)” value [2] was 89%, the “Population Pyknosed Nuclei (%)” value [2] was 2% and the “Population Tubulin-Different-Phenotype (%)” value [2] was 11%. For the same molecule, the “Total Cell Count” value [2] was 65, the “Population Apoptotic (%)” value [3] was 78% and the “Population Fragmented Nuclei (%)” value [3] was 25%. For the same molecule, the “Population Healthy Nuclei (%)” value [3] was 44%, the “Population Hoechst High Intensity Objects (%)” value [3] was 12% and the “Population Membrane Permeable-Phenotype (%)” value [3] was 9%. The “Population Mitochondria Different-Phenotype (%)” value [3] was 40%, the “Population Mitotic Cells (%)” value [3] was 21% and the “Population Normal (%)” value [3] was 87%. For the same molecule, the “Population Pyknosed Nuclei (%)” value [3] was 29%, the “Population Tubulin-Different-Phenotype (%)” value [3] was 28% and the “Total Cell Count” value [3] was 140. The “Population Apoptotic (%)” value [4] was 73%, the “Population Fragmented Nuclei (%)” value [4] was 45% and the “Population Healthy Nuclei (%)” value [4] was 31%. For the same molecule, the “Population Hoechst High Intensity Objects (%)” value [4] was 9%, the “Population Membrane Permeable-Phenotype (%)” value [4] was 28% and the “Population Mitochondria Different-Phenotype (%)” value [4] was 38%. The “Population Mitotic Cells (%)” value [4] was 26%, the “Population Normal (%)” value [4] was 90% and the “Population Pyknosed Nuclei (%)” value [4] was 22%. For the same molecule, the “Population Tubulin-Different-Phenotype (%)” value [4] was 42%, the “Total Cell Count” value [4] was 91 and the “Population Apoptotic (%)” value [5] was 88%. For the same molecule, the “Population Fragmented Nuclei (%)” value [5] was 29%, the “Population Healthy Nuclei (%)” value [5] was 45% and the “Population Hoechst High Intensity Objects (%)” value [5] was 10%. The “Population Membrane Permeable-Phenotype (%)” value [5] was 11%, the “Population Mitochondria Different-Phenotype (%)” value [5] was 14% and the “Population Mitotic Cells (%)” value [5] was 11%. The “Population Normal (%)” value [5] was 90%, the “Population Pyknosed Nuclei (%)” value [5] was 25% and the “Population Tubulin-Different-Phenotype (%)” value [5] was 4%. The “Total Cell Count” value [5] was 188, the “Population Apoptotic (%)” value [6] was 0% and the “Population Fragmented Nuclei (%)” value [6] was 11%. For the same molecule, the “Population Healthy Nuclei (%)” value [6] was 83%, the “Population Hoechst High Intensity Objects (%)” value [6] was 6% and the “Population Membrane Permeable-Phenotype (%)” value [6] was 4%. The “Population Mitochondria Different-Phenotype (%)” value [6] was 36%, the “Population Mitotic Cells (%)” value [6] was 100% and the “Population Normal (%)” value [6] was 93%. For the same molecule, the “Population Pyknosed Nuclei (%)” value [6] was 4%, the “Population Tubulin-Different-Phenotype (%)” value [6] was 14% and the “Total Cell Count” value [6] was 70. For the same molecule, the “Population Apoptotic (%)” value [7] was 84%, the “Population Fragmented Nuclei (%)” value [7] was 38% and the “Population Healthy Nuclei (%)” value [7] was 24%. The “Population Hoechst High Intensity Objects (%)” value [7] was 19%, the “Population Membrane Permeable-Phenotype (%)” value [7] was 4% and the “Population Mitochondria Different-Phenotype (%)” value [7] was 45%. The “Population Mitotic Cells (%)” value [7] was 15%, the “Population Normal (%)” value [7] was 80% and the “Population Pyknosed Nuclei (%)” value [7] was 37%. For the same molecule, the “Population Tubulin-Different-Phenotype (%)” value [7] was 22%, the “Total Cell Count” value [7] was 150 and the “Population Apoptotic (%)” value [8] was 95%. For the same molecule, the “Population Fragmented Nuclei (%)” value [8] was 30%, the “Population Healthy Nuclei (%)” value [8] was 33% and the “Population Hoechst High Intensity Objects (%)” value [8] was 14%. The “Population Membrane Permeable-Phenotype (%)” value [8] was 55%, the “Population Mitochondria Different-Phenotype (%)” value [8] was 55% and the “Population Mitotic Cells (%)” value [8] was 4%. The “Population Normal (%)” value [8] was 85%, the “Population Pyknosed Nuclei (%)” value [8] was 36% and the “Population Tubulin-Different-Phenotype (%)” value [8] was 65%. The “Total Cell Count” value [8] was 87, the “Population Apoptotic (%)” value [9] was 82% and the “Population Fragmented Nuclei (%)” value [9] was 29%. For the same molecule, the “Population Healthy Nuclei (%)” value [9] was 44%, the “Population Hoechst High Intensity Objects (%)” value [9] was 8% and the “Population Membrane Permeable-Phenotype (%)” value [9] was 8%. The “Population Mitochondria Different-Phenotype (%)” value [9] was 28%, the “Population Mitotic Cells (%)” value [9] was 17% and the “Population Normal (%)” value [9] was 91%. For the same molecule, the “Population Pyknosed Nuclei (%)” value [9] was 25%, the “Population Tubulin-Different-Phenotype (%)” value [9] was 11% and the “Total Cell Count” value [9] was 217. For the same molecule, the “Population Apoptotic (%)” value [10] was 100%, the “Population Fragmented Nuclei (%)” value [10] was 16% and the “Population Healthy Nuclei (%)” value [10] was 78%. The “Population Mitochondria Different-Phenotype (%)” value [10] was 37%, the “Population Mitotic Cells (%)” value [10] was 0% and the “Population Pyknosed Nuclei (%)” value [10] was 4%. For the same molecule, the “Population Tubulin-Different-Phenotype (%)” value [10] was 17%, the “Total Cell Count” value [10] was 87 and the “Population Apoptotic (%)” value [11] was 92%. For the same molecule, the “Population Fragmented Nuclei (%)” value [11] was 40%, the “Population Healthy Nuclei (%)” value [11] was 8% and the “Population Hoechst High Intensity Objects (%)” value [11] was 30%. For the same molecule, the “Population Membrane Permeable-Phenotype (%)” value [11] was 33%, the “Population Mitochondria Different-Phenotype (%)” value [11] was 50% and the “Population Mitotic Cells (%)” value [11] was 7%. The “Population Normal (%)” value [11] was 69%, the “Population Pyknosed Nuclei (%)” value [11] was 51% and the “Population Tubulin-Different-Phenotype (%)” value [11] was 33%. The “Total Cell Count” value [11] was 146, the “Population Apoptotic (%)” value [12] was 85% and the “Population Fragmented Nuclei (%)” value [12] was 24%. The “Population Healthy Nuclei (%)” value [12] was 49%, the “Population Hoechst High Intensity Objects (%)” value [12] was 20% and the “Population Membrane Permeable-Phenotype (%)” value [12] was 80%. The “Population Mitochondria Different-Phenotype (%)” value [12] was 84%, the “Population Mitotic Cells (%)” value [12] was 14% and the “Population Normal (%)” value [12] was 79%. For the same molecule, the “Population Pyknosed Nuclei (%)” value [12] was 26%, the “Population Tubulin-Different-Phenotype (%)” value [12] was 76% and the “Total Cell Count” value [12] was 104.
`CN1CCN(Cc2cc(NC(=O)c3ccc4c(c3)CN(c3ccccc3)CC4)cc(C(F)(F)F)c2)CC1` was tested, and the “Population Apoptotic (%)” value [1] was 35% and 75%, the “Population Healthy Nuclei (%)” value [1] was 63% and 89% and the “Population Hoechst High Intensity Objects (%)” value [1] was 2%. For the same molecule, the “Population Membrane Permeable-Phenotype (%)” value [1] was 28% and 46%, the “Population Mitotic Cells (%)” value [1] was 64% and 25% and the “Population Normal (%)” value [1] was 97%. For the same molecule, the “Population Tubulin-Different-Phenotype (%)” value [1] was 98% and 42%, the “Total Cell Count” value [1] was 228 and 171 and the “Population Fragmented Nuclei (%)” value [2] was 28% and 15%. For the same molecule, the “Population Healthy Nuclei (%)” value [2] was 52% and 80%, the “Population Hoechst High Intensity Objects (%)” value [2] was 5% and 15% and the “Population Membrane Permeable-Phenotype (%)” value [2] was 47% and 37%. The “Population Mitotic Cells (%)” value [2] was 65% and 100%, the “Population Normal (%)” value [2] was 94% and 84% and the “Population Pyknosed Nuclei (%)” value [2] was 19%. The “Population Tubulin-Different-Phenotype (%)” value [2] was 100% and 48%, the “Total Cell Count” value [2] was 128 and 83 and the “Population Apoptotic (%)” value [5] was 39% and 22%. For the same molecule, the “Population Fragmented Nuclei (%)” value [5] was 14% and 7%, the “Population Healthy Nuclei (%)” value [5] was 46% and 88% and the “Population Hoechst High Intensity Objects (%)” value [5] was 10% and 3%. For the same molecule, the “Population Membrane Permeable-Phenotype (%)” value [5] was 33% and 28%, the “Population Mitotic Cells (%)” value [5] was 60% and 77% and the “Population Normal (%)” value [5] was 89% and 96%. The “Total Cell Count” value [5] was 255 and 239, the “Population Fragmented Nuclei (%)” value [6] was 19% and 9% and the “Population Healthy Nuclei (%)” value [6] was 45% and 80%. For the same molecule, the “Population Hoechst High Intensity Objects (%)” value [6] was 13% and 11%, the “Population Membrane Permeable-Phenotype (%)” value [6] was 36% and 35% and the “Population Mitotic Cells (%)” value [6] was 44% and 87%. The “Population Normal (%)” value [6] was 86% and 88% and the “Total Cell Count” value [6] was 144 and 92.

— ChEMBL document CHEMBL4689842, “EUbOPEN Chemogenomics Library wave 1” (2021)
